# From ChEMBL document CHEMBL1122956, “Artificial siderophores. 1. Synthesis and microbial iron transport capabilities” (1985)
# Legend:
# Escherichia coli [1] = test: Ability to support the growth of Escherichia coli strain BNV3040 from 50 uM stock solution was determined in growth response assay; assay type: functional
# Method in brief: (§1)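 Disc growth-promotion assay on Escherichia coli K12 strains. Each strain was seeded in a soft nutrient agar overlay on nutrient agar plates. The overlay contained 0.1 mM deferriferrichrome A to make the plates iron deficient. Filter paper discs were each loaded with 10 μL of a 50–500 μM aqueous siderophore solution, with hydroxamate content checked by the ferric perchlorate reagent at 480 nm. Plates were incubated at 37 °C, and the diameter of the growth zone was scored at 12 and 24 h.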
# Escherichia coli [2] = test: Ability to support the growth of Escherichia coli strain RW 193 from 50 uM stock solution was determined in growth response assay; assay type: functional; method in brief: as §1
# Escherichia coli [3] = test: Ability to support the growth of Escherichia coli strain BN3300 from 50 uM stock solution was determined in growth response assay; No growth around disc; assay type: functional, organism-based; method in brief: as §1
# Escherichia coli [4] = test: Ability to support the growth of Escherichia coli strain RWB7 from 50 uM stock solution was determined in growth response assay; No growth around disc; assay type: functional, organism-based; method in brief: as §1
# Escherichia coli [5] = test: Ability to support the growth of Escherichia coli strain RWV193 from 50 uM stock solution was determined in growth response assay; assay type: functional; method in brief: as §1
# Escherichia coli [6] = test: Ability to support the growth of Escherichia coli strain AN193 from 50 uM stock solution was determined in growth response assay; assay type: functional; method in brief: as §1
# Escherichia coli [7] = test: Ability to support the growth of Escherichia coli strain BN3300 from […] was determined in growth response assay; assay type: functional; method in brief: as §1
# Escherichia coli [8] = test: Ability to support the growth of Escherichia coli strain RWB7 from 100 uM stock solution was determined in growth response assay; No growth around disc; assay type: functional, organism-based; method in brief: as §1
# Escherichia coli [9] = test: Ability to support the growth of Escherichia coli strain AN193 from 100 uM stock solution was determined in growth response assay; No growth around disc; assay type: functional, organism-based; method in brief: as §1
# Escherichia coli [10] = test: Ability to support the growth of Escherichia coli strain RWV193 from 100 uM stock solution was determined in growth response assay; assay type: functional; method in brief: as §1
# Escherichia coli [11] = test: Ability to support the growth of Escherichia coli strain BN3300 from 100 uM stock solution was determined in growth response assay; No growth around disc; assay type: functional, organism-based; method in brief: as §1
# Escherichia coli [12] = test: Ability to support the growth of Escherichia coli strain BN3300 from 50&500 uM stock solution was determined in growth response assay; No growth around disc; assay type: functional, organism-based; method in brief: as §1
# Escherichia coli [13] = test: Ability to support the growth of Escherichia coli strain AN193 from 50&500 uM stock solution was determined in growth response assay; No growth around disc; assay type: functional, organism-based; method in brief: as §1
# Escherichia coli [14] = test: Ability to support the growth of Escherichia coli strain RW 193 from 50&500 uM stock solution was determined in growth response assay; assay type: functional; method in brief: as §1
# Escherichia coli [15] = test: Ability to support the growth of Escherichia coli strain RWB7 from 50&500 uM stock solution was determined in growth response assay; No growth around disc; assay type: functional, organism-based; method in brief: as §1
# Escherichia coli [16] = test: Ability to support the growth of Escherichia coli strain BNV3040 from 50&500 uM stock solution was determined in growth response assay; assay type: functional; method in brief: as §1
# Escherichia coli [17] = test: Ability to support the growth of Escherichia coli strain RWV193 from 200 uM stock solution was determined in growth response assay; assay type: functional; method in brief: as §1
# Escherichia coli [18] = test: Ability to support the growth of Escherichia coli strain BNV3040 from 200 uM stock solution was determined in growth response assay; assay type: functional; method in brief: as §1
# Escherichia coli [19] = test: Ability to support the growth of Escherichia coli strain BN3300 from 200 uM stock solution was determined in growth response assay; No growth around disc; assay type: functional, organism-based; method in brief: as §1
# Escherichia coli [20] = test: Ability to support the growth of Escherichia coli strain RWB7 from 200 uM stock solution was determined in growth response assay; No growth around disc; assay type: functional, organism-based; method in brief: as §1
# Escherichia coli [21] = test: Ability to support the growth of Escherichia coli strain AN193 from 380 uM stock solution was determined in growth response assay; No growth around disc; assay type: functional, organism-based; method in brief: as §1
# Escherichia coli [22] = test: Ability to support the growth of Escherichia coli strain RW 193 from 380 uM stock solution was determined in growth response assay; No growth around disc; assay type: functional, organism-based; method in brief: as §1
# Escherichia coli [23] = test: Ability to support the growth of Escherichia coli strain BN3300 from uM stock solution was determined in growth response assay; No growth around disc; assay type: functional, organism-based; method in brief: as §1
# Escherichia coli [24] = test: Ability to support the growth of Escherichia coli strain BNV3040 from 380 uM stock solution was determined in growth response assay; No growth around disc; assay type: functional, organism-based; method in brief: as §1
# Escherichia coli [25] = test: Ability to support the growth of Escherichia coli strain RWV193 from 380 uM stock solution was determined in growth response assay; No growth around disc; assay type: functional, organism-based; method in brief: as §1
# Escherichia coli [26] = test: Ability to support the growth of Escherichia coli strain RWB7 from 380 uM stock solution was determined in growth response assay; No growth around disc; assay type: functional, organism-based; method in brief: as §1
# Escherichia coli [27] = test: Ability to support the growth of Escherichia coli strain RW 193 from 134 uM stock solution was determined in growth response assay; assay type: functional; method in brief: as §1
# Escherichia coli [28] = test: Ability to support the growth of Escherichia coli strain BN3300 from 134 uM stock solution was determined in growth response assay; No growth around disc; assay type: functional, organism-based; method in brief: as §1
# Escherichia coli [29] = test: Ability to support the growth of Escherichia coli strain AN193 from 134 uM stock solution was determined in growth response assay; No growth around disc; assay type: functional, organism-based; method in brief: as §1
# Escherichia coli [30] = test: Ability to support the growth of Escherichia coli strain BNV3040 from 134 uM stock solution was determined in growth response assay; assay type: functional; method in brief: as §1
# Escherichia coli [31] = test: Ability to support the growth of Escherichia coli strain RWB7 from 134 uM stock solution was determined in growth response assay; No growth around disc; assay type: functional, organism-based; method in brief: as §1
# Escherichia coli [32] = test: Ability to support the growth of Escherichia coli strain AN193 from 50 uM stock solution was determined in growth response assay; No growth around disc; assay type: functional, organism-based; method in brief: as §1
# Escherichia coli [33] = test: Ability to support the growth of Escherichia coli strain AN193 from 130 uM stock solution was determined in growth response assay; No growth around disc; assay type: functional, organism-based; method in brief: as §1
# Escherichia coli [34] = test: Ability to support the growth of Escherichia coli strain BNV3040 from 130 uM stock solution was determined in growth response assay; No growth around disc; assay type: functional, organism-based; method in brief: as §1
# Escherichia coli [35] = test: Ability to support the growth of Escherichia coli strain RWB7 from 130 uM stock solution was determined in growth response assay; No growth around disc; assay type: functional, organism-based; method in brief: as §1
# Escherichia coli [36] = test: Ability to support the growth of Escherichia coli strain BN3300 from 130 uM stock solution was determined in growth response assay; No growth around disc; assay type: functional, organism-based; method in brief: as §1
# Escherichia coli [37] = test: Ability to support the growth of Escherichia coli strain RW 193 from 130 uM stock solution was determined in growth response assay; No growth around disc; assay type: functional, organism-based; method in brief: as §1
# Escherichia coli [38] = test: Ability to support the growth of Escherichia coli strain RWV193 from 130 uM stock solution was determined in growth response assay; No growth around disc; assay type: functional, organism-based; method in brief: as §1
compound,measurement,setting,value
CC(=O)N(O)CCCC1NC(=O)C(CCCN(O)C(C)=O)NC1=O (centres undefined),growth zone diameter,Escherichia coli [1],25 mm
same,Inhibitory diameter,Escherichia coli [2],25 mm
same,Inhibitory diameter,Escherichia coli [3],Not toxic
same,Inhibitory diameter,Escherichia coli [4],Not toxic
same,growth zone diameter,Escherichia coli [5],25 mm
same,growth zone diameter,Escherichia coli [6],25 mm
O=C(N[C@H]1COC(=O)[C@@H](NC(=O)c2cccc(O)c2O)COC(=O)[C@@H](NC(=O)c2cccc(O)c2O)COC1=O)c1cccc(O)c1O [ENTEROBACTIN],growth zone diameter,Escherichia coli [7],25 mm
CC(=O)N(O)CCCCCNC(=O)c1cccc(C(=O)NCCCCCN(O)C(C)=O)n1,Inhibitory diameter,Escherichia coli [8],Not toxic
same,Inhibitory diameter,Escherichia coli [9],Not toxic
same,Inhibitory diameter,Escherichia coli [10],25 mm
same,Inhibitory diameter,Escherichia coli [11],Not toxic
CC(=O)N(O)CCCNC(=O)c1cccc(C(=O)NCCCN(O)C(C)=O)n1,Inhibitory diameter,Escherichia coli [8],Not toxic
same,Inhibitory diameter,Escherichia coli [9],Not toxic
same,Inhibitory diameter,Escherichia coli [10],25 mm
same,Inhibitory diameter,Escherichia coli [11],Not toxic
CN(O)C(=O)CCCCCNC(=O)CC(CC(=O)NCCCCCC(=O)N(C)O)C(=O)NCCCCCC(=O)N(C)O,Inhibitory diameter,Escherichia coli [12],Not toxic
same,Inhibitory diameter,Escherichia coli [13],Not toxic
same,growth zone diameter,Escherichia coli [14],25 mm
same,Inhibitory diameter,Escherichia coli [15],Not toxic
same,Inhibitory diameter,Escherichia coli [16],25 mm
CC(=O)N(O)CCCCCNC(=O)CC(O)(CC(=O)NCCCCCN(O)C(C)=O)C(=O)O [ARTHROBACTIN],growth zone diameter,Escherichia coli [1],< 10 mm
same,Inhibitory diameter,Escherichia coli [2],< 10 mm
same,Inhibitory diameter,Escherichia coli [3],Not toxic
same,Inhibitory diameter,Escherichia coli [4],Not toxic
same,growth zone diameter,Escherichia coli [5],< 10 mm
same,growth zone diameter,Escherichia coli [6],< 10 mm
CC(=O)N(O)CCCNC(=O)CC(O)(CC(=O)NCCCN(O)C(C)=O)C(=O)O [SCHIZOKINEN],growth zone diameter,Escherichia coli [17],25 mm
same,growth zone diameter,Escherichia coli [18],25 mm
same,Inhibitory diameter,Escherichia coli [19],Not toxic
same,Inhibitory diameter,Escherichia coli [20],Not toxic
CC(=O)N(O)CCCNC(=O)c1cc(C(=O)NCCCN(O)C(C)=O)cc(C(=O)NCCCN(O)C(C)=O)c1,Inhibitory diameter,Escherichia coli [21],Not toxic
same,Inhibitory diameter,Escherichia coli [22],Not toxic
same,Inhibitory diameter,Escherichia coli [23],Not toxic
same,Inhibitory diameter,Escherichia coli [24],Not toxic
same,Inhibitory diameter,Escherichia coli [25],Not toxic
same,Inhibitory diameter,Escherichia coli [26],Not toxic
CC(=O)N(O)CCCNC(=O)CN(CC(=O)NCCCN(O)C(C)=O)CC(=O)NCCCN(O)C(C)=O,growth zone diameter,Escherichia coli [27],25 mm
same,Inhibitory diameter,Escherichia coli [28],Not toxic
same,Inhibitory diameter,Escherichia coli [29],Not toxic
same,Inhibitory diameter,Escherichia coli [30],25 mm
same,Inhibitory diameter,Escherichia coli [31],Not toxic
FERRICHROME,Inhibitory diameter,Escherichia coli [3],Not toxic
same,Inhibitory diameter,Escherichia coli [4],Not toxic
same,Inhibitory diameter,Escherichia coli [32],Not toxic
CC(=O)N(O)CCCNC(=O)CC(CC(=O)NCCCN(O)C(C)=O)C(=O)NCCCN(O)C(C)=O,Inhibitory diameter,Escherichia coli [8],Not toxic
same,Inhibitory diameter,Escherichia coli [9],Not toxic
same,Inhibitory diameter,Escherichia coli [10],25 mm
same,Inhibitory diameter,Escherichia coli [11],Not toxic
CC(=O)N(O)CCCCCNC(=O)c1cc(C(=O)NCCCCCN(O)C(C)=O)cc(C(=O)NCCCCCN(O)C(C)=O)c1,Inhibitory diameter,Escherichia coli [33],Not toxic
same,Inhibitory diameter,Escherichia coli [34],Not toxic
same,Inhibitory diameter,Escherichia coli [35],Not toxic
same,Inhibitory diameter,Escherichia coli [36],Not toxic
same,Inhibitory diameter,Escherichia coli [37],Not toxic
same,Inhibitory diameter,Escherichia coli [38],Not toxic
